Assay results published in publication PMC9359741 (Clinical Cancer Research, 2022).
Several values for one entry are separate records, joined by “and”; a condition that tells them apart may be missing. Identical values can stand only once.

Key:
Format in all cases: in vivo, human
[1] = system: pancreatic ductal adenocarcinoma (PDA); test: Phase 2 efficacy
Summary of the method: (§1)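 Oral test compound 300 mg QD plus anti-PD-1 antibody 200 mg IV Q3W. PD-1/PD-L1 IR cohort: progression on anti-PD-1/PD-L1 (RECIST or irRC). prOVCA cohort: progression ≤6 months after ≥4 platinum cycles. PDA cohort: ≥1 prior systemic line. Investigator assessed best response per RECIST v1.1 and irRC. ORR used confirmed responses with Clopper–Pearson 95% CI; all dosed patients. Screening tissue was profiled for MSI/MMR, TMB and gene expression.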

[2] = system: patients with PDA, PD-1/PD-L1 IR advanced solid tumors or prOVCA; test: Phase 2, ARRY-382 300 mg QD plus pembrolizumab 200 mg IV Q3W: adverse events; details: for Deaths: mostly disease progression
Summary of the method: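 Open-label study at 12 US centres with three cohorts: pancreatic ductal adenocarcinoma after ≥1 prior systemic line; tumours progressing on anti-PD-1/PD-L1; ovarian, peritoneal or fallopian cancer progressing ≤6 months after ≥4 platinum cycles. Oral test compound 300 mg QD plus anti-PD-1 antibody 200 mg IV every 3 weeks. AEs, SAEs and labs graded by CTCAE v4.03 in all dosed patients; descriptive summary.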

[3] = system: platinum-resistant ovarian cancer (prOVCA); test: Phase 2 efficacy
Summary of the method: as §1

CSF-1R = test: Phase 2 pharmacodynamic biomarkers; details: cycle 1 day 15 compared with cycle 1 day 1
Summary of the method: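 Blood was drawn for serum CSF-1 and CTX, plus serum osteoprotegerin and non-classical monocytes in Phase 2. Urine was collected for NTX. Samples were taken pre-dose on cycle 1 days 1, 8 and 15, on day 1 of later cycles and at discontinuation. Mean change on cycle 1 day 15 versus cycle 1 day 1 was summarized descriptively, with outliers excluded.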

SMILES: Cc1cccc(Cn2nc(C3CC3)c3c(NC(=O)c4cnc5cc(OCCN6CCN(C)CC6)ccn45)cccc32)n1 [ARRY-382]
- Median OS ([1]; PDA): 2.2 (95% CI, 1.5–4.9) months
- Median PFS ([1]; PDA): 1.4 (95% CI, 0.9–2.8) months
- Median irPFS per irRC ([1]; PDA): 1.3 (95% CI, 0.9–2.7) months
- DOR of confirmed PR ([1]; PDA cohort, 1 patient (MSI-Stable, TMB-Low, PD-L1 negative)): 2.4 months
- Best overall response: CR ([1]; PDA, N = 27): 0 (0.0) n (%)
- Best overall response: NE ([1]; PDA, N = 27): 14 (51.9) n (%)
- Best overall response: PD ([1]; PDA, N = 27): 7 (25.9%) n (%) and 7 (25.9) n (%)
- Best overall response: PR ([1]; PDA, N = 27): 1 (3.7) n (%)
- Best overall response: SD ([1]; PDA, N = 27): 5 (18.5) n (%)
- Immune-related best overall response: CR ([1]; PDA, N = 27): 0 (0.0) n (%)
- Immune-related best overall response: NE ([1]; PDA, N = 27): 19 (70.4) n (%)
- Immune-related best overall response: PD ([1]; PDA, N = 27): 0 (0.0) n (%)
- Immune-related best overall response: PR ([1]; PDA, N = 27): 1 (3.7) n (%)
- Immune-related best overall response: SD ([1]; PDA, N = 27): 7 (25.9) n (%)
- ORR, % (95% CI) ([1]; confirmed, PDA, N = 27): 3.7 (0.1–19.0) %
- ir-ORR, % (95% CI) ([1]; confirmed, PDA, N = 27): 3.7 (0.1–19.0) %
- ARRY-382-related SAEs ([2]; PD-1/PD-L1 IR): 15.8%
- ARRY-382-related fatigue ([2]; PD-1/PD-L1 IR): 47.4%
- ARRY-382-related grade ≥3 AEs ([2]; PD-1/PD-L1 IR): 57.9%
- ARRY-382-related increased CPK ([2]; PD-1/PD-L1 IR): 47.4%
- ARRY-382-related nausea ([2]; PD-1/PD-L1 IR): 42.1%
- Dose reduction or interruption of ARRY-382 due to AEs ([2]; PD-1/PD-L1 IR): 13 (68.4%) n (%)
- Patients with ≥1 dose reduction or interruption of ARRY-382 ([2]; PD-1/PD-L1 IR): 15 (78.9%) n (%)
- Permanent discontinuations due to AEs ([2]; PD-1/PD-L1 IR): 1 (5.3%) n (%)
- ARRY-382-related AEs: ALT increased ([2]; PD-1/PD-L1 IR, N = 19): 2 (10.5) n (%)
- ARRY-382-related AEs: AST increased ([2]; PD-1/PD-L1 IR, N = 19): 6 (31.6) n (%)
- ARRY-382-related AEs: All AEs ([2]; PD-1/PD-L1 IR, N = 19): 17 (89.5%) n (%) and 17 (89.5) n (%)
- ARRY-382-related AEs: Amylase increased ([2]; PD-1/PD-L1 IR, N = 19): 4 (21.1) n (%)
- ARRY-382-related AEs: Blood CPK increased ([2]; PD-1/PD-L1 IR, N = 19): 9 (47.4) n (%)
- ARRY-382-related AEs: Decreased appetite ([2]; PD-1/PD-L1 IR, N = 19): 3 (15.8) n (%)
- ARRY-382-related AEs: Diarrhea ([2]; PD-1/PD-L1 IR, N = 19): 5 (26.3) n (%)
- ARRY-382-related AEs: Fatigue ([2]; PD-1/PD-L1 IR, N = 19): 9 (47.4) n (%)
- ARRY-382-related AEs: Nausea ([2]; PD-1/PD-L1 IR, N = 19): 8 (42.1) n (%)
- ARRY-382-related AEs: Vomiting ([2]; PD-1/PD-L1 IR, N = 19): 7 (36.8) n (%)
- Deaths ([2]; PD-1/PD-L1 IR): 10 (52.6%) n (%)
- ARRY-382-related SAEs ([2]; PDA): 11.1%
- ARRY-382-related fatigue ([2]; PDA): 33.3%
- ARRY-382-related grade ≥3 AEs ([2]; PDA): 25.9%
- ARRY-382-related increased AST ([2]; PDA): 18.5%
- ARRY-382-related increased CPK ([2]; PDA): 18.5%
- ARRY-382-related nausea ([2]; PDA): 18.5%
- Dose reduction or interruption of ARRY-382 due to AEs ([2]; PDA): 10 (37.0%) n (%)
- Patients with ≥1 dose reduction or interruption of ARRY-382 ([2]; PDA): 16 (59.3%) n (%)
- Permanent discontinuations due to AEs ([2]; PDA): 4 (14.8%) n (%)
- ARRY-382-related AEs: ALT increased ([2]; PDA, N = 27): 4 (14.8) n (%)
- ARRY-382-related AEs: AST increased ([2]; PDA, N = 27): 5 (18.5) n (%)
- ARRY-382-related AEs: All AEs ([2]; PDA, N = 27): 17 (63.0%) n (%) and 17 (63.0) n (%)
- ARRY-382-related AEs: Amylase increased ([2]; PDA, N = 27): 2 (7.4) n (%)
- ARRY-382-related AEs: Blood CPK increased ([2]; PDA, N = 27): 5 (18.5) n (%)
- ARRY-382-related AEs: Decreased appetite ([2]; PDA, N = 27): 5 (18.5) n (%)
- ARRY-382-related AEs: Diarrhea ([2]; PDA, N = 27): 4 (14.8) n (%)
- ARRY-382-related AEs: Fatigue ([2]; PDA, N = 27): 9 (33.3) n (%)
- ARRY-382-related AEs: Nausea ([2]; PDA, N = 27): 5 (18.5) n (%)
- ARRY-382-related AEs: Vomiting ([2]; PDA, N = 27): 2 (7.4) n (%)
- Deaths ([2]; PDA): 20 (74.1%) n (%)
- ARRY-382-related AEs: ALT increased ([2]; Total, N = 57): 10 (17.5) n (%)
- ARRY-382-related AEs: AST increased ([2]; Total, N = 57): 15 (26.3) n (%)
- ARRY-382-related AEs: All AEs ([2]; Total, N = 57): 43 (75.4%) n (%) and 43 (75.4) n (%)
- ARRY-382-related AEs: Amylase increased ([2]; Total, N = 57): 6 (10.5) n (%)
- ARRY-382-related AEs: Blood CPK increased ([2]; Total, N = 57): 16 (28.1) n (%)
- ARRY-382-related AEs: Decreased appetite ([2]; Total, N = 57): 8 (14.0) n (%)
- ARRY-382-related AEs: Diarrhea ([2]; Total, N = 57): 9 (15.8) n (%)
- ARRY-382-related AEs: Fatigue ([2]; Total, N = 57): 18 (31.6) n (%)
- ARRY-382-related AEs: Nausea ([2]; Total, N = 57): 16 (28.1) n (%)
- ARRY-382-related AEs: Vomiting ([2]; Total, N = 57): 10 (17.5) n (%)
- Patients with ≥1 TEAE ([2]; in each cohort): > 90%
- Patients with a Grade 4 AE ([2]; overall): 7 (12.3%) n (%)
- Patients with a grade 3 AE ([2]; overall): 33 (57.9%) n (%)
- Periorbital edema ([2]; overall): 7.0%
- Patients with a grade 5 AE ([2]; overall, none related to study treatment): 3 (5.3%) n (%)
- ARRY-382-related SAEs ([2]; prOVCA): 0.0%
- ARRY-382-related grade ≥3 AEs ([2]; prOVCA): 45.5%
- Dose reduction or interruption of ARRY-382 due to AEs ([2]; prOVCA): 7 (63.6%) n (%)
- Patients with ≥1 dose reduction or interruption of ARRY-382 ([2]; prOVCA): 7 (63.6%) n (%)
- Permanent discontinuations due to AEs ([2]; prOVCA): 1 (9.1%) n (%)
- Treatment discontinuations due to AEs (primary reason) ([2]; prOVCA): 2 (18.2%) n (%)
- ARRY-382-related AEs: ALT increased ([2]; prOVCA, N = 11): 4 (36.4) n (%)
- ARRY-382-related AEs: AST increased ([2]; prOVCA, N = 11): 4 (36.4) n (%)
- ARRY-382-related AEs: All AEs ([2]; prOVCA, N = 11): 9 (81.8%) n (%) and 9 (81.8) n (%)
- ARRY-382-related AEs: Amylase increased ([2]; prOVCA, N = 11): 0 (0.0) n (%)
- ARRY-382-related AEs: Blood CPK increased ([2]; prOVCA, N = 11): 2 (18.2) n (%)
- ARRY-382-related AEs: Decreased appetite ([2]; prOVCA, N = 11): 0 (0.0) n (%)
- ARRY-382-related AEs: Diarrhea ([2]; prOVCA, N = 11): 0 (0.0) n (%)
- ARRY-382-related AEs: Fatigue ([2]; prOVCA, N = 11): 0 (0.0) n (%)
- ARRY-382-related AEs: Nausea ([2]; prOVCA, N = 11): 3 (27.3) n (%)
- ARRY-382-related AEs: Vomiting ([2]; prOVCA, N = 11): 1 (9.1) n (%)
- Deaths ([2]; prOVCA): 5 (45.5%) n (%)
- Median OS [3]: NR (95% CI, 5.3–NR)
- Median PFS [3]: 2.1 (95% CI, 1.2–4.1) months
- Median irPFS per irRC [3]: 2.5 (95% CI, 1.2–NR) months
- Best overall response: CR ([3]; N = 11): 0 (0.0) n (%)
- Best overall response: NE ([3]; N = 11): 2 (18.2) n (%)
- Best overall response: PD ([3]; N = 11): 5 (45.5%) n (%) and 5 (45.5) n (%)
- Best overall response: PR ([3]; N = 11): 0 (0.0) n (%)
- Best overall response: SD ([3]; N = 11): 4 (36.4%) n (%) and 4 (36.4) n (%)
- Immune-related best overall response: CR ([3]; N = 11): 0 (0.0) n (%)
- Immune-related best overall response: NE ([3]; N = 11): 5 (45.5) n (%)
- Immune-related best overall response: PD ([3]; N = 11): 0 (0.0) n (%)
- Immune-related best overall response: PR ([3]; N = 11): 0 (0.0) n (%)
- Immune-related best overall response: SD ([3]; N = 11): 6 (54.5) n (%)
- ORR, % (95% CI) ([3]; confirmed, N = 11): 0.0 (0.0–28.5) %
- ir-ORR, % (95% CI) ([3]; confirmed, N = 11): 0.0 (0.0–28.5) %
- Change in mean CTX or NTX (CSF-1R): no significant changes
